This note sets out measurements from ChEMBL document CHEMBL5390206, “Ormosianines A-P, Structurally Diverse Quinolizidine Alkaloids with AChE Inhibitory Effects from Ormosia yunnanensis” (J Nat Prod, 2023).

Molecules are shown by their SMILES. pIC50: −log10 of the molar value.

This assay is described as follows: Inhibition of AchE in fly head nerve cells using acetylthiocholine iodide as substrate preincubated for 20 mins followed by substrate addition and measured every 30s for 1 hr by DTNB reagent based Ellman's spectrophotometric method. As to conditions: Diptera, Nerve cell. An outline of the steps: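 Modified spectrophotometric AChE method, with chlorpyrifos and huperzine A run alongside as positive controls.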
For the molecule `C=CCCN1C[C@@H]2C[C@@H](CN3C(=O)CCC[C@]23OC)C1=O`, the pIC50 (commonly the negative decadic logarithm of the IC50, by convention in mol/L) was 4.80.

In the case of `C=CCCN1C[C@@H]2C[C@@H](Cn3c2cccc3=O)C1=O`, the pIC50 is 4.89.

In the case of `C1=C2CCCN3CN4CCCC[C@@H]4[C@]4(C[C@@H]1[C@H]1CCCCN1C4)[C@@H]23`, the pIC50 is 5.28. This pIC50 lies 0.39 log units higher than the previous one.

On to `C1CC[C@H]([C@]23C[C@@H](C[C@@H]4CCCN[C@H]42)[C@H]2CCCCN2C3)NC1`, for which the pIC50 is 5.25.

Molecule `CN1CCCC[C@H]1[C@@]12C[C@H](C[C@H]3CCCN[C@@H]31)[C@H]1CCCCN1C2` had a pIC50 of 4.77. Compared with the last molecule, the pIC50 is 0.48 log units lower.

`CC(=O)O[C@H]1CCN2C[C@@H]3C[C@@H](CN4C(=O)[C@H](O)CC[C@H]34)[C@@H]2C1` showed a pIC50 of 5.01.

`CC(=O)N1CCCC[C@@H]1[C@]12C[C@H](C[C@@H]3CCCN[C@H]31)[C@H]1CCCCN1C2` showed a pIC50 of 5.07.

Molecule `CC(=O)N1CCCC[C@H]1[C@@]12C[C@@H](C[C@H]3CCCN[C@@H]31)[C@H]1CCCCN1C2` gave a pIC50 of 5.25.

The molecule `C=CCCN1C[C@@H]2C[C@@H](CN3C(=O)CCC=C23)C1=O` gave a pIC50 of 4.70. This pIC50 is 0.55 log units lower than that of the molecule before.

For `C=CCCN1C[C@@H]2C[C@@H](CN3C(=O)CC[C@H](O)[C@]23O)C1=O`, the pIC50 was 4.53.

`O=C1C(CCCO)=C[C@H]2C[C@]1([C@@H]1CCCCN1)CN1CCCC[C@@H]21` had a pIC50 of 5.81.

As to `C/C=C1\[C@H]2C=C(C)C[C@]1(N)c1ccc(=O)[nH]c1C2` [HUPERZINE A], the pIC50 was 6.92.

For the molecule `CCOP(=S)(OCC)Oc1nc(Cl)c(Cl)cc1Cl` [CHLORPYRIFOS], the negative-log IC50 (pIC50) was 7.63.
